How the values were obtained:
[1] = (§1) In vitro binding affinity towards FBP aldolase from Bacillus subtilis
Outline: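 Class II aldolase from Bacillus subtilis with FBP as substrate. DHAP formed was measured at 340 nm as NADH consumption, coupled to a 300-fold excess of glycerophosphate dehydrogenase. Medium was 0.1 M glycylglycine buffer pH 7.4, without 2-mercaptoethanol.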

[2] = In vitro binding affinity towards FBP aldolase from yeast; parameters: species or system Saccharomyces cerevisiae
Outline: (§2)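 Yeast aldolase was partly purified after French-press cell disruption (specific activity 5.5 U/mg). DHAP from FBP cleavage was coupled to glycerophosphate dehydrogenase (300-fold excess), with NADH loss monitored at 340 nm. Buffer was 0.1 M glycylglycine, pH 7.4, with 0.01 M 2-mercaptoethanol. FBP served as substrate.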

[3] = In vitro binding affinity towards FBP aldolase from rabbit; parameters: species or system Oryctolagus cuniculus
Outline: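 Rabbit muscle class I aldolase, FBP substrate. Cleavage product DHAP was followed spectrophotometrically at 340 nm through NADH consumption, using a 300-fold excess of glycerophosphate dehydrogenase as coupling enzyme. Medium was 0.1 M triethanolamine–HCl pH 7.6 with 1 mM EDTA.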

Oryctolagus cuniculus [4] = organism: Oryctolagus cuniculus; assay: Selectivity (Ki rabbit /Ki B:subtilis) of inhibitors for class II versus class I FBP aldolase
Oryctolagus cuniculus [5] = organism: Oryctolagus cuniculus; assay: Selectivity (Ki rabbit /Ki yeast) of inhibitors for class II versus class I FBP aldolase
[6] = In vitro binding towards FBP aldolase from rabbit; parameters: species or system Oryctolagus cuniculus
Outline: (§3)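 Rabbit muscle class I aldolase was assayed in 0.1 M triethanolamine–HCl, pH 7.6, with 1 mM EDTA. DHAP released from FBP was measured through a coupled reaction with a 300-fold excess of glycerophosphate dehydrogenase, following NADH consumption spectrophotometrically at 340 nm.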

Bacillus subtilis = assay: Enzymatic kinetics (Km) constant towards FBP aldolase from Bacillus subtilis
Outline: (§4)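 B. subtilis class II aldolase. FBP cleavage was followed by reducing the DHAP formed with a 300-fold excess of glycerophosphate dehydrogenase and reading NADH consumption at 340 nm. Medium was 0.1 M glycylglycine buffer, pH 7.4, without 2-mercaptoethanol. Inhibition was analysed with FBP as substrate.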

Saccharomyces cerevisiae = assay: Enzymatic kinetics (Km) constant towards FBP aldolase from yeast; outline: as §2
Oryctolagus cuniculus [7] = organism: Oryctolagus cuniculus; assay: Enzymatic kinetics (Km) constant towards FBP aldolase from rabbit; outline: as §3
[8] = as §1; outline: as §4; remark: listed apart in the source

| Compound | Ki [1] | Ki [2] | Ki [3] | Selectivity (Oryctolagus cuniculus [4]) | Selectivity (Oryctolagus cuniculus [5]) | Ki [6] | Km (Bacillus subtilis) | Km (Saccharomyces cerevisiae) | Km (Oryctolagus cuniculus [7]) | Ki [8] |
| --- | --- | --- | --- | --- | --- | --- | --- | --- | --- | --- |
| NNC(=O)COP(=O)(O)O [PHOSPHORIC ACID MONOHYDRAZINOCARBONYLMETHYL ESTER] | 670 µM | 0.34 µM | 370 µM | 552 | 1090 |  |  |  |  |  |
| O=C(COP(=O)(O)O)NO [PHOSPHOGLYCOLOHYDROXAMATE] |  | 0.01 µM |  |  | 100 | 1 µM |  |  |  |  |
| O=P(O)(O)OC[C@H]1O[C@](O)(COP(=O)(O)O)[C@@H](O)[C@@H]1O |  |  |  |  |  |  | 2000 µM | 450 µM | 55 µM |  |
| N/C(COP(=O)(O)O)=N/O |  | 2.3 µM | > 1000 µM | > 303 | > 435 |  |  |  |  | 3.3 µM |
